# Assay outcomes: PubChem BioAssay, several laboratories
# A selection: hits, their analogues and other compounds. The true share with any hit is near 2.3%.
# Pemphigus Ab inh – inhibitors of pemphigus antibody binding to DSG3, primary screen, biochemical, bead-based, flow cytometry, scFv-GFP. Desmoglein-3 (Homo sapiens), P32926. DSG3-coupled beads, scFv-anti-DSG3-GFP binding; hits give low values. binding (percent of control), % at 10 µM. 310,000 tested, 0.48% active. AID 588358, 2011;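 active = binding more than 3 SD below its plate's average and above zero; inconclusive = below that plate limit but binding exactly zero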;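 also: hits lower antibody fragment binding to DSG3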
# T cell HTS – modulators of CD8 T cell-vesicle binding, primary screen, mouse 2C CD8+ T cells, flow cytometry; 2C CD8+ T cell-vesicle binding; hits give low values; response (vesicle binding), % at 7 µM; 330,000 tested, 0.068% active;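 active = response, share of CD8 T cells binding vesicles, and their 90th percentile fluorescence all below set limits, cut at about 80% in these data, passing the limit was not always enough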;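 also: values below 100% mean blocked vesicle binding to the CD8+ T cells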
#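 material = purified 2C TCR transgenic mouse naive CD8+ T cells | controls = Unloaded micro-vesicles (low), QL9 vesicles with 0.7% DMSO (high) | detection = cytometric PE anti-B7-1 and Alexa647 anti-CD8 signals after 1% paraformaldehyde fixation | incubation = binding step 1.5 h, 37 °C, antibody labelling 20 min, ice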
# Mcl-1 Bim block – inhibitors of Bim peptide binding to Mcl-1, primary screen, biochemical, bead-based flow cytometry, multiplex; 190,000 tested, 0.1% active; Bim peptide-Mcl-1 binding; inhibition, % at 10 µM; Induced myeloid leukemia cell differentiation protein Mcl-1 (Homo sapiens), Q07820; in the data active = inhibition above about 40%;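 also: 0% = no compound tracer wells and 100% = peptide blocker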
# Mcl1 Bid PPI – Mcl-1/Bid binding inhibitors, primary screen, biochemical, TR-FRET, 1536-well; Induced myeloid leukemia cell differentiation protein Mcl-1 (Homo sapiens), Q07820; TR-FRET Mcl-1/Bid-Dy647 peptide binding; inhibition, % at 21.7 µM; 220,000 tested, 0.97% active; AID 1021, 2008;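 active = compounds that cut the binding signal by more than half at the single screening dose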;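 also: His-tagged Mcl-1 with europium anti-His antibody binding Bid BH3 peptide; 0% = Mcl-1 plus peptide wells and 100% = peptide-only wells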
# Mcl1 Noxa PPI – Mcl-1/Noxa binding inhibitors, primary screen, biochemical, TR-FRET, 1536-well. TR-FRET Mcl-1/Noxa peptide binding, 2 h. inhibition, % at 21.7 µM. 220,000 tested, 1.5% active. AID 1022, 2008;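 active = compounds that cut the protein-peptide binding signal by more than 50% relative to plate controls in a single-dose test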;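 also: His-tagged Mcl-1 with rhodamine Noxa BH3 peptide and terbium anti-His antibody; 0% = Mcl-1 plus Noxa peptide wells and 100% = peptide-only wells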
# MCL1-BIM inh – inhibitors of MCL1 binding to BIM-BH3, primary screen, biochemical, fluorescence polarization | Induced myeloid leukemia cell differentiation protein Mcl-1 (Homo sapiens), Q07820 | GST-MCL1 / FITC-Bim-BH3 fluorescence polarization | inhibition, % at 10.9 µM | 320,000 tested, 0.68% active | AID 2057, 2009;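 active = inhibition above the mean inhibition of all tested compounds plus 3 SD, set per campaign, cut at about 40% in these data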;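 also: 0% = DMSO wells and 100% = unlabeled Bim-BH3 peptide control; higher means more loss of mP so more displacement of Bim peptide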
# The depositor's hits bear a star; i = inactive; ? = inconclusive; . = no result given.
SMILES,Pemphigus Ab inh,T cell HTS,Mcl-1 Bim block,Mcl1 Bid PPI,Mcl1 Noxa PPI,MCL1-BIM inh
O=C(O)c1cccc(S(=O)(=O)NCCc2ccccc2)c1,93.9,143.8,-5.0,-38.6,5.4,0.3
Cc1cccc(N/N=C/c2ccc(O)c(O)c2O)c1,85.2,286.2,.,-188.7,52.7*,19.5
COCc1nc2ccccc2n1Cc1ccccc1,103.7,412.4,1.0,-10.2,-14.3,-3.0
Cc1ccccc1S(=O)(=O)Cc1ccc(C(=O)NCCCN2CCC(C)CC2)o1,103.0,467.8,.,.,.,5.2
CC(C)(C)C1CCC(C(=O)Nc2ccccc2)CC1 (stereo not given),66.0*,694.0,-2.0,-0.4,8.7,-0.4
O=[N+]([O-])c1cc(Br)c(Nc2ccccc2)c([N+](=O)[O-])c1,106.4,12.5,.,.,.,-4.8
Cc1sc2ncn(CC(=O)Nc3c(F)cccc3F)c(=O)c2c1S(=O)(=O)N1CCC(C)CC1,55.3*,223.8,1.0,-10.3,17.5,-1.7
CCCC(=O)NC(=S)Nc1sc2c(c1C(N)=O)CCC2,103.8,130.9,-4.0,-57.8,47.9,5.9
CC(C)N(C(=O)CSc1nnnn1-c1ccc2c(c1)OCO2)C(C)C,103.4,210.0,-3.0,65.0*,-0.9,-9.9
Nc1cccc(C2=Nc3cccc4cccc(c34)N2)c1,83.7,724.1,-3.0,35.3,74.1*,8.1
COC(=O)[C@H]1C[C@@]2(O)CN(S(=O)(=O)c3ccc(C)cc3)C[C@@]2(OC(=O)NC2CC2)C[C@H]1C(=O)OC,110.8,.,.,.,.,.
O=C(CNC(=O)C(c1ccccc1)c1ccccc1)N/N=C/c1cccnc1,89.8,815.9,.,-3.0,95.5*,-3.9
Cc1ccc2c(=O)n3c(nc2c1)C(Cc1ccc(O)cc1)NC(=O)c1ccc(Cl)cc1-3 (stereo not given),.,551.3,.,.,.,.
COc1ccc(OC)c(C=Nc2ccccc2-c2nc3ccccc3[nH]2)c1,90.6,141.9,1.0,-16.4,20.7,-1.2
O=C(c1ccco1)N1CCN(Cc2cccnc2)CC1,91.6,406.9,0.0,50.8*,-24.0,5.1
O=S(=O)(c1ccccc1)N(CC(O)Cn1c2ccccc2c2ccccc21)c1ccccc1 (stereo not given),.,157.8,0.0,-10.2,.,3.9
COc1ccc(OCCOC(=O)CNC(=O)c2ccc(F)cc2)cc1,104.6,.,.,.,.,.
Cn1ncc(S(=O)(=O)Cc2ccccc2)c(Cl)c1=O,97.5,729.2,.,-5.4,68.4*,24.0
COc1ccc(C(=O)Nc2cccc(C)c2)cc1S(=O)(=O)N1CCOCC1,99.5,550.8,0.0,76.0*,3.0,-0.3
COc1cc(C(=O)NCCC(c2ccccc2)c2ccccc2)cc(OC)c1OC,97.8,209.0,.,.,.,0.5
Cc1ccc(C(C)C)c(OCC(=O)Nc2ccc(N3CCN(S(C)(=O)=O)CC3)cc2)c1,52.5*,157.5,-3.0,-10.2,11.9,6.6
CNC(=O)c1c[nH]c2ccc(S(=O)(=O)Nc3cccc(SC)c3)cc2c1=O,99.6,177.9,.,.,.,.
COc1ccc(N2CCN(S(=O)(=O)c3ccc(Cl)c(C(F)(F)F)c3)CC2)cc1,96.9,352.3,-6.0,-0.3,1.5,-1.6
COc1ccc(Cn2c(=O)[nH]c3cc(C(=O)NCc4ccc5c(c4)OCO5)ccc3c2=O)cc1,107.3,165.4,2.0,56.3*,8.7,-3.7
Cn1ncc(SCc2ccccc2)c(Cl)c1=O,89.4,238.3,.,-17.9,13.9,7.1
SMILES,Pemphigus Ab inh,T cell HTS,Mcl-1 Bim block,Mcl1 Bid PPI,Mcl1 Noxa PPI,MCL1-BIM inh
COC(=O)CSc1nc(-c2ccc(C)cc2)c2c(c1C#N)CCCC2,101.6,311.4,-6.0,61.5*,-17.2,-2.7
Nc1n[nH]c(=S)n1/N=C1/C(=O)Nc2ccccc21,96.8,.,0.0,21.9,70.8*,.
CCOC(=O)C1CCCN(C(=O)Cn2ncc3c([nH]c4ccc(C)cc43)c2=O)C1 (stereo not given),102.9,282.4,.,.,.,-0.3
O=C(Nc1nnc(C23CC4CC(CC(C4)C2)C3)s1)c1ccco1,71.2*,0.0,0.0,4.2,11.8,-7.6
COC(=O)CCC(=O)OC1(C)C(=O)C2=CN(CCc3ccccn3)C(c3ccc(OC)cc3)=CC2=C(Br)C1=O (stereo not given),100.0,.,.,.,.,40.0*
CC(C)OC(=O)Cn1cnc2ccc(Br)cc2c1=O,93.0,430.9,-3.0,0.4,106.7*,-6.2
Cc1cc(C)nc(SCC(=O)N/N=C/c2cccc([N+](=O)[O-])c2)n1,98.5,204.5,-5.0,6.0,27.9,3.0
COc1ccc(/C=N/Nc2nonc2N)cc1,107.4,468.5,0.0,-11.8,61.3*,3.0
Cn1cc(/C=C(\C#N)C(=O)Nc2ncc(Cc3cccc(Cl)c3)s2)c2ccccc21,.,168.3,-4.0,-10.7,-9.3,13.4
CN(C)CCCn1c2c3ccccc3ccc2c2oc(=O)c3ccccc3c21,69.7*,.,.,.,.,.
